# Assays:
# [1] = biological target: T1, Ephrin type-A receptor 1 (Homo sapiens) (UniProt P21709); assay: Inhibition of human recombinant EphA1 at 500 nM related to control ULK1
# T1 sequence (whole entry): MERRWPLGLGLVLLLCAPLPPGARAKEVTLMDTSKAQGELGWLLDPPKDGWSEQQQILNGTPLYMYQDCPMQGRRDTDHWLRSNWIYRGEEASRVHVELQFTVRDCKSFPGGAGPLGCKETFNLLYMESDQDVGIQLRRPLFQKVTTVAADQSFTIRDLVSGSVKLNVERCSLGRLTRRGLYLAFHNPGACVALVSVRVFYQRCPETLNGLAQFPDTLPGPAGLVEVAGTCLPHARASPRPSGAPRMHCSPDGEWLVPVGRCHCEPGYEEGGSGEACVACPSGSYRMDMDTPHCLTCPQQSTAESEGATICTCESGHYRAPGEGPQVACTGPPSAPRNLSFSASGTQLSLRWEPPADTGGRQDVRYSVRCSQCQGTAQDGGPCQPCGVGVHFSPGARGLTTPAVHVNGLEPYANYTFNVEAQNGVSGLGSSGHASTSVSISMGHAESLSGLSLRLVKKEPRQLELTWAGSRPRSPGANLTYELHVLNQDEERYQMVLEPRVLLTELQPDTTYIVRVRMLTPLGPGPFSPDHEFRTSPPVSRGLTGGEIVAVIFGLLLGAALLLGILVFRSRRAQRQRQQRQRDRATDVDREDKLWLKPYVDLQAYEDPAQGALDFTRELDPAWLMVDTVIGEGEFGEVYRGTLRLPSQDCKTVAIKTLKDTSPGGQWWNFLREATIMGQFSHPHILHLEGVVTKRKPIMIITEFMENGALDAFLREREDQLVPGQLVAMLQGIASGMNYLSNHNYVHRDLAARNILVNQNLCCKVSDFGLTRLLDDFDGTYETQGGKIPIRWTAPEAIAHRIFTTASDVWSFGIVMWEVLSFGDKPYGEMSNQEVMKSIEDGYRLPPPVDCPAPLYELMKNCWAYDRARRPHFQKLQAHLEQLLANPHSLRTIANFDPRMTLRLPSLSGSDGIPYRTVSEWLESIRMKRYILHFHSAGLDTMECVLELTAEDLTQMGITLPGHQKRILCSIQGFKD
# [2] = biological target: Tyrosine-protein kinase ABL2 (Homo sapiens) (UniProt P42684); assay: Inhibition of human recombinant ABL2 at 500 nM in presence of ATP by radiometric assay relative to control
# In short: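 Panel of 327 recombinant human kinases in radiometric activity assays, each screened in duplicate at a single inhibitor concentration; percent activity remaining relative to vehicle control, percent inhibition taken as 100 minus activity remaining.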
# [3] = biological target: 5'-AMP-activated protein kinase catalytic subunit alpha-2 (Homo sapiens) (UniProt P54646); assay: Inhibition of human recombinant AMPKa2 at 15 nM related to control ULK1
# In short: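 Panel of 327 recombinant human kinases, each assayed in vitro by radiometric activity assay in duplicate at a single inhibitor concentration per compound, chosen with reference to its ULK1 inhibition. Activity remaining was expressed as percent of vehicle control, and percent inhibition was calculated as 100 minus percent activity remaining.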
# [4] = biological target: Fibroblast growth factor receptor 2 (Homo sapiens) (UniProt P21802); assay: Inhibition of human recombinant FGFR2 at 15 nM in presence of ATP by radiometric assay relative to control
# [5] = biological target: Serine/threonine-protein kinase 35 (Homo sapiens) (UniProt Q8TDR2); assay: Inhibition of human recombinant CLIK1 at 15 nM related to control ULK1
# [6] = biological target: Homeodomain-interacting protein kinase 1 (Homo sapiens) (UniProt Q86Z02); assay: Inhibition of human recombinant HIPK1 at 40 nM in presence of ATP by radiometric assay relative to control
# [7] = biological target: T2, Serine/threonine-protein kinase DCLK3 (Homo sapiens) (UniProt Q9C098); assay: Inhibition of human recombinant DCAMKL3 at 40 nM in presence of ATP by radiometric assay relative to control
# T2 sequence (whole entry): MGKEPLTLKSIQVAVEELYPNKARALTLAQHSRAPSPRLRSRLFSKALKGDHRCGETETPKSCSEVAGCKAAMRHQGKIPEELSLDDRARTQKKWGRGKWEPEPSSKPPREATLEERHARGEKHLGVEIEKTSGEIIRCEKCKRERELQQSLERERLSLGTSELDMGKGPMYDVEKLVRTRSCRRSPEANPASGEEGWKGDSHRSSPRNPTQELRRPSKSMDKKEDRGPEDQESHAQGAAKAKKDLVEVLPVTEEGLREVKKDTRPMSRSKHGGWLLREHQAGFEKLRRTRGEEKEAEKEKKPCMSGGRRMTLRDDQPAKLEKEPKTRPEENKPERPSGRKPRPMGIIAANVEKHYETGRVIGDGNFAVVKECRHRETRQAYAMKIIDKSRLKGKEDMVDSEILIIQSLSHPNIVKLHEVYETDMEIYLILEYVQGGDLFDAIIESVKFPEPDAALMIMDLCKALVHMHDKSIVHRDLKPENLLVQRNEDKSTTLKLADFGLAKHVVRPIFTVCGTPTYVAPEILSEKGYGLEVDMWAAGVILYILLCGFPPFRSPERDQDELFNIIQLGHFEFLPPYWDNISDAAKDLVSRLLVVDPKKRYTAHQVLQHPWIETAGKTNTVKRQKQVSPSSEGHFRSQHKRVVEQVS
# [8] = biological target: T3, Serine/threonine-protein kinase Sgk3 (Homo sapiens) (UniProt Q96BR1); assay: Inhibition of human recombinant SGK3 at 40 nM in presence of ATP by radiometric assay relative to control
# T3 sequence (whole entry): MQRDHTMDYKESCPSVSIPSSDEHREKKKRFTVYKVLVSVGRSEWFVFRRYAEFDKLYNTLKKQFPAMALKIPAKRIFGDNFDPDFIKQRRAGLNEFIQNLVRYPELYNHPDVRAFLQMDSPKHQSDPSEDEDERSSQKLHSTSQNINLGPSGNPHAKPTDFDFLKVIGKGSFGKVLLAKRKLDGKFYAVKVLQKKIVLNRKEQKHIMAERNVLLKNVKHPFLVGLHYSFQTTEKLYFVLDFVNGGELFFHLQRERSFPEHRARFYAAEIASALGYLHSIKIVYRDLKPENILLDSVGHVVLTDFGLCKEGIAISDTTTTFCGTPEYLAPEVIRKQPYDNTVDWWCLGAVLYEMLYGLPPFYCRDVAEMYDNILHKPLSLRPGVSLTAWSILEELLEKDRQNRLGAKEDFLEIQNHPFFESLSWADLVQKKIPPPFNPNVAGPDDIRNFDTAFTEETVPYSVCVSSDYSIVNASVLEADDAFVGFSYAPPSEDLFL
# Tyrosine-protein kinase ABL2 (Homo sapiens), sequence (P42684 whole entry): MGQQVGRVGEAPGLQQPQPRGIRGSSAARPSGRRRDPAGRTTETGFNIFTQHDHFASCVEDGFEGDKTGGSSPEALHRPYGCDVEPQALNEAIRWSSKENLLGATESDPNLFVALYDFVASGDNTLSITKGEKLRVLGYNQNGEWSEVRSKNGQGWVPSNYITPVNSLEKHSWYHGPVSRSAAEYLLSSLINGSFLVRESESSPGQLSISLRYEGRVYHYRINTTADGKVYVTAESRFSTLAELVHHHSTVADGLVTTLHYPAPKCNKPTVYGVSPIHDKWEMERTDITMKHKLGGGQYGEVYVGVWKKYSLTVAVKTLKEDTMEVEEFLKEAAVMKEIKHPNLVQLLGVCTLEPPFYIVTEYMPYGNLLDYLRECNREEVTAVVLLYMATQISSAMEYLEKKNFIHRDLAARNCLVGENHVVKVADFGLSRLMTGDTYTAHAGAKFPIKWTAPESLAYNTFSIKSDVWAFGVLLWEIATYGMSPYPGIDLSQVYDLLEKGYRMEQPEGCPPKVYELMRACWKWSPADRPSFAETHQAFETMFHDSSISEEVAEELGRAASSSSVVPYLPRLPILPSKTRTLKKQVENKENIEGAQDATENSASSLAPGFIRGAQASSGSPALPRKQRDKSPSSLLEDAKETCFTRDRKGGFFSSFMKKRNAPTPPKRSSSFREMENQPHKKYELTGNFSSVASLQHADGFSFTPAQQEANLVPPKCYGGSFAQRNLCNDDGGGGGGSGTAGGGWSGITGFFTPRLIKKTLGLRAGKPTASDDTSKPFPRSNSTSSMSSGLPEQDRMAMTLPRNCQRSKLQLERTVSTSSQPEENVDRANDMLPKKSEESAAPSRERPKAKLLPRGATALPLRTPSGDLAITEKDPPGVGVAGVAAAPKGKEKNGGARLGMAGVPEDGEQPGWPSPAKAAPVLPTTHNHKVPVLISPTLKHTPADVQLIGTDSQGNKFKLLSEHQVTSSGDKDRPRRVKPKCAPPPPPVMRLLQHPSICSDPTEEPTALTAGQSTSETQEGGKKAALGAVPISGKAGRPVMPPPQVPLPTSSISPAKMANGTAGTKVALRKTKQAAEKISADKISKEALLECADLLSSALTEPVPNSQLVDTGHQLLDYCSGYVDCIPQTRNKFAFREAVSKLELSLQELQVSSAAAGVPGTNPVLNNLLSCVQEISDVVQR
# Fibroblast growth factor receptor 2 (Homo sapiens), sequence (P21802 22-821 limits assumed): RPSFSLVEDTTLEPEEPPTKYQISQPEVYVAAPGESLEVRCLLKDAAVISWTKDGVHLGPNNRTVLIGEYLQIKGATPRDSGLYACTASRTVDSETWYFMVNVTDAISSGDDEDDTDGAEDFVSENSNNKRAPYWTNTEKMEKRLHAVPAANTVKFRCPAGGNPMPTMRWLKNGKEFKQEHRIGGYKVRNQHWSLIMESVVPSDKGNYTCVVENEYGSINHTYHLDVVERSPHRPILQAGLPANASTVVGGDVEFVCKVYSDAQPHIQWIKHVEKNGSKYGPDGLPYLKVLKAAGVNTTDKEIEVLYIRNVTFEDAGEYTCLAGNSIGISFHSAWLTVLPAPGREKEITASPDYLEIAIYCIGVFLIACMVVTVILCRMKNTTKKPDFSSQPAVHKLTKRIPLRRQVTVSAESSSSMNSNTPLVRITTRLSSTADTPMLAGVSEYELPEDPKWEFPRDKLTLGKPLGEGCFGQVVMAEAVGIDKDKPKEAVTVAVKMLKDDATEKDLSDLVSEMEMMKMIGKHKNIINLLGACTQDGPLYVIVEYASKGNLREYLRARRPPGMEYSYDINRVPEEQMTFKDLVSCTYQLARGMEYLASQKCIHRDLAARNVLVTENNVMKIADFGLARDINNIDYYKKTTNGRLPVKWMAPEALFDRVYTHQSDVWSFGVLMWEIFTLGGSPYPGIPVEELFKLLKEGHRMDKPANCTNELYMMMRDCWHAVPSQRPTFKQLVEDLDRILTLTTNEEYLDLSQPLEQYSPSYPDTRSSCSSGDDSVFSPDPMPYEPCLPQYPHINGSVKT
# Homeodomain-interacting protein kinase 1 (Homo sapiens), sequence (Q86Z02 whole entry, looked up): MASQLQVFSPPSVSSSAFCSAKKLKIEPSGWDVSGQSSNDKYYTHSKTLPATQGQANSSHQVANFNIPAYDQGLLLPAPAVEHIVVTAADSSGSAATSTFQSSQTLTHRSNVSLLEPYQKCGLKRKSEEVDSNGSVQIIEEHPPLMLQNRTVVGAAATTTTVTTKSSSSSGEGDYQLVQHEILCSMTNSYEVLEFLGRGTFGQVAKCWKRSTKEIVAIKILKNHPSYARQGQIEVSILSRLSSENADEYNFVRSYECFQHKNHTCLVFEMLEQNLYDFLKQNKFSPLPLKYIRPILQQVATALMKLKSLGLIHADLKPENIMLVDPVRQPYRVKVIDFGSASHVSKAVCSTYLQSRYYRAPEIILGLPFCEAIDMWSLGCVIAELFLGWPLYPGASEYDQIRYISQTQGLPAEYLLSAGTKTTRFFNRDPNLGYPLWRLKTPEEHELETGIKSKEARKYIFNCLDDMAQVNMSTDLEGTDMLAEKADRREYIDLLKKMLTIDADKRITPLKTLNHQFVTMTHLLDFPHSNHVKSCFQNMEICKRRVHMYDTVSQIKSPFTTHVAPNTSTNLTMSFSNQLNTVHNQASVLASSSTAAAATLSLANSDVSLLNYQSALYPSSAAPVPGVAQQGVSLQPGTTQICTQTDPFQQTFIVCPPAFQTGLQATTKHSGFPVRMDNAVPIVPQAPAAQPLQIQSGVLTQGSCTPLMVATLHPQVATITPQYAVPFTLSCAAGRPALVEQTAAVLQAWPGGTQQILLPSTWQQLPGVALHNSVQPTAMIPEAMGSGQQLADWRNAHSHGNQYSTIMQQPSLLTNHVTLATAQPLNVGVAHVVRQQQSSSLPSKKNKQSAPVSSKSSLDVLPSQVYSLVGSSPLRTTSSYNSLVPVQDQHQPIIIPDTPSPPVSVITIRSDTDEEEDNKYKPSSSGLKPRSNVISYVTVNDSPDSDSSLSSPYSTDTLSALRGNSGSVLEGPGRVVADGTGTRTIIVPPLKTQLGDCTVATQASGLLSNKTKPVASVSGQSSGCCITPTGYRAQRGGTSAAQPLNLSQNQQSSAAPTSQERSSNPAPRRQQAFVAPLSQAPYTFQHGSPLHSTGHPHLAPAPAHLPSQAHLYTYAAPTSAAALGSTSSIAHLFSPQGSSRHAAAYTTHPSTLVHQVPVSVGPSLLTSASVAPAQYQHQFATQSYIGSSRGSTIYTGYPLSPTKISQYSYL
# 5'-AMP-activated protein kinase catalytic subunit alpha-2 (Homo sapiens), sequence (P54646 whole entry, looked up): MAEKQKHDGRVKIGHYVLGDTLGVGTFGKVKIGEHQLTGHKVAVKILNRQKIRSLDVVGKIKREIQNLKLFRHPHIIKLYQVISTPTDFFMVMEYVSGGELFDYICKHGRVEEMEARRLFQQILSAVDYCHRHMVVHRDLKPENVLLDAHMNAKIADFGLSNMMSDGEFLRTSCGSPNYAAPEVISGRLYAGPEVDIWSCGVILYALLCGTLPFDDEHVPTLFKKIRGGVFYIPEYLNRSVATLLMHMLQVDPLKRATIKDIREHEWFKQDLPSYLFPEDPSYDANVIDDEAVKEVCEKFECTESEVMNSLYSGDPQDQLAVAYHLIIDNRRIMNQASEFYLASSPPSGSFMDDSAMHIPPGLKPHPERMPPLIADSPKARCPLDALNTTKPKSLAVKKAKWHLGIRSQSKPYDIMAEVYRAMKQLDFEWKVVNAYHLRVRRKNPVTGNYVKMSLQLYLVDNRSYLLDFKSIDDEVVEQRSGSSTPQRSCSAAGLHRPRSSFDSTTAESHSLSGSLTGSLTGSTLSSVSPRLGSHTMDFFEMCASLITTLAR
# Serine/threonine-protein kinase 35 (Homo sapiens), sequence (Q8TDR2 whole entry): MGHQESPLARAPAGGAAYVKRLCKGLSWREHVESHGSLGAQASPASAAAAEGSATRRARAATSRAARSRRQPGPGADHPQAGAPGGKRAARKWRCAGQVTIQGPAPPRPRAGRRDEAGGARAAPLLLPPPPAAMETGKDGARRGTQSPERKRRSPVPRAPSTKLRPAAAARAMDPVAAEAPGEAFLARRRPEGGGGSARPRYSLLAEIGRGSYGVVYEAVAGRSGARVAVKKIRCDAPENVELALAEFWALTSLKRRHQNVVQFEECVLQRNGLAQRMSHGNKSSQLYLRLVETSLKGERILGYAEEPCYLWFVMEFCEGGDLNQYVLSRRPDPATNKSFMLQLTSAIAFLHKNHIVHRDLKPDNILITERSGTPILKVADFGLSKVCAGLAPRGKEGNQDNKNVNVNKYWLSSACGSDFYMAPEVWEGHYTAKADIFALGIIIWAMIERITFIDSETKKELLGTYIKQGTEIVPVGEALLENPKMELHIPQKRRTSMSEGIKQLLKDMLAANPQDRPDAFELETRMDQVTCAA
smiles,measurement,setting,value
CNC(=O)c1ccccc1Oc1nc(Nc2cc(OC)c(OC)c(OC)c2)ncc1Br,fold change (FC),[1],0.18
same,inhibition,[2],21%
CC(C)[C@H](NC(=O)c1cc(-c2cnn3cc(-c4ccc(OCCN5CCCCC5)cc4)cnc23)cs1)C(F)(F)F,fold change (FC),[3],0.94
same,inhibition,[4],0%
same,fold change (FC),[5],0.1
O=C(N[C@@H](C1CC1)C(F)(F)F)c1cc(-c2cnn3cc(-c4ccc(F)cc4)cnc23)cs1,inhibition,[6],0%
same,inhibition,[7],2%
same,inhibition,[8],0%
